From paper PMC10374283 (Journal of medicinal chemistry, 2023) come the findings set out here.

“Also recorded” adds a separate entry of the source.

Data set [1] can be described thus: Colloidal aggregation by dynamic light scattering. To be noted: for colloid-like particle formation by DLS: 50 mM KPi pH 7.0, 1% DMSO; for CAC relative to Nsp14 IC50: DLS CAC divided by Nsp14 IC50. The class given is physicochemical.
The subject of data set [2] is malate dehydrogenase (MDH). Put plainly: Aggregation counter-screen, malate dehydrogenase inhibition. The format is biochemical. The conditions noted are these: for inhibition of MDH: absence of detergent; for inhibition of MDH with detergent: with 0.01% Triton X-100. On the technique in general: The purpose of a counterscreen is to sort out artefacts and off-target activity.

The target in data set [3] is T1, SARS-CoV-2 Nsp14 (Severe acute respiratory syndrome coronavirus 2, UniProt P0DTD1). Briefly: biochemical. The class given is biochemical.
Data set [4] deals with T1, SARS-CoV-2 Nsp14. Put plainly: Mechanism of action: IC50 at varying SAM and RNA concentrations. The class given is biochemical. To be noted: varying SAM or RNA concentration.
The next data set deals with AmpC β-lactamase (AmpC) (Escherichia coli, UniProt P00811). The format is biochemical. To be noted: for inhibition of AmpC: absence of detergent; for inhibition of AmpC with detergent: with 0.01% Triton X-100.
Chain of AmpC β-lactamase (AmpC) (P00811 20-377): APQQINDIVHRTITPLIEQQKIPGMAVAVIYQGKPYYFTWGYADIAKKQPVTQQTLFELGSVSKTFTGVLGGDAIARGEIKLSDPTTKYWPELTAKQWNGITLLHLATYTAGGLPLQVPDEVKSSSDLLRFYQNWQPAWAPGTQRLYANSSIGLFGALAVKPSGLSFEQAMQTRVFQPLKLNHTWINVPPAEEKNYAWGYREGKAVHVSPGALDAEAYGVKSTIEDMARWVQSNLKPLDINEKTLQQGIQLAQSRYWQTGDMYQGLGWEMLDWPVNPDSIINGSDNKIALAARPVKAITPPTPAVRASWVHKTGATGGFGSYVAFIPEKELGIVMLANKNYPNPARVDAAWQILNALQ
Another data set relates to SARS-CoV-2. Put plainly: Antiviral activity versus cell toxicity. The class given is cell-based.
The test system of another data set is MDH or AmpC. Put plainly: Aggregation counter-screen, enzyme not specified per compound. The class given is biochemical. To be noted: for inhibition of MDH or AmpC: absence of detergent; for inhibition of MDH or AmpC with detergent: with 0.01% of detergent.
A further data set has as its target Nsp14 (Severe acute respiratory syndrome coronavirus 2, UniProt P0DTD1). Briefly: Assessment of covalent binding to Nsp14 by LC-MS. Set-up: species or system SARS-CoV-2. The essentials: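 SARS-CoV-2 Nsp14 was E. coli-expressed with a His6-SUMO tag and purified after SUMO removal. Protein was incubated with a 20-fold molar excess of test compound for 2 h at room temperature (20 °C), then diluted in 0.1% formic acid. Separation used HPLC with a 5–95% acetonitrile/water gradient, followed by ESI time-of-flight mass spectrometry.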

The target in data set [5] is T1, SARS-CoV-2 Nsp14. The class given is biochemical. To be noted: preincubated at 10-fold IC50 for 1 h, diluted 100-fold.
In data set [6] the test system is panel of 30 human SAM-dependent MTases. Briefly: Selectivity panel of 30 human SAM-dependent protein and RNA MTases. The class given is biochemical. The conditions noted are these: compounds at 10 μM, 30 human MTases.

Take `CC(C)SCn1cnc2cnn(C)c2c1=O` [‘5604, 6-((Isopropylthio)methyl)-1-methyl-1H-pyrazolo[4,3-d]-pyrimidin-7(6H)-One]: the “colloid-like particle formation by DLS” value in data set [1] is “CACs at relevant concentrations”. In [2], the “inhibition of MDH” value is “inhibited MDH”.
In the case of `CCC(=O)NCCC(=O)N1CCC(C2C(=O)Nc3cc(Cl)ccc32)CC1` (centres unmarked) [ZD160–68, N-(3-(4-(6-Chloro-2-oxoindolin-3-yl)piperidin-1-yl)-3-oxopropyl)-propionamide], the “Nsp14 enzymatic inhibition (in words)” value on SARS-CoV-2 Nsp14 [3] was “inactive; also recorded: no enzymatic inhibition”.
Regarding `Oc1ccccc1-c1ncnc2[nH]ccc12` [‘0683, 2-(7H-Pyrrolo[2,3-d]pyrimidin-4-yl)phenolv], the “ligand efficiency (LE)” value on SARS-CoV-2 Nsp14 [3] (from Nsp14 IC50) came to 0.42 kcal/heavy atom. The “pattern of inhibition versus SAM and RNA” value at SARS-CoV-2 Nsp14 [4] was “competitive and presumably reversible inhibitor of both SAM and RNA binding”. Also, the “inhibition of MDH” value in data set [2] was “both MDH and AmpC”. Moreover, the “inhibition of AmpC” value against AmpC β-lactamase (AmpC) is “both MDH and AmpC”. The “antiviral activity versus cell toxicity” value in the data set on SARS-CoV-2 was “for none of them could we distinguish anti-viral activity from cell toxicity”.
Turning to `Cc1cc(C(=O)Nc2cccc(N3CCNC3=O)c2C)sc1C=O` [‘4975, 5-Formyl-4-methyl-N-(2-methyl-3-(2-oxoimidazolidin-1-yl)-phenyl)thiophene-2-carboxamide], in the data set on SARS-CoV-2, the “antiviral activity versus cell toxicity” value was “for none of them could we distinguish anti-viral activity from cell toxicity”.
Take `Cc1nc2ncc(-c3c[nH]nn3)cc2[nH]1` [‘0222, 2-Methyl-6-(1H-1,2,3-triazol-4-yl)-1H-imidazo[4,5-b]pyridine]: the “colloid-like particle formation by DLS” value in [1] is “CACs at relevant concentrations”.
For the compound `C=CC(=O)NC[C@H](OC)C(=O)N1CCC(C2C(=O)Nc3cc(Cl)ccc32)CC1` (stereo partly drawn) [acryl42_10, N-((2S)-3-(4-(6-Chloro-2-oxoindolin-3-yl)piperidin-1-yl)-2-methoxy-3-oxopropyl)acrylamide], at SARS-CoV-2 Nsp14 [3], the IC50 (in general, the midpoint of a concentration-inhibition curve) is 7 µM. At SARS-CoV-2 Nsp14 [3] (relative to parent acryl42), the “fold more potent than acryl42” value is on record as 4.5 fold. Moreover, the “antiviral activity versus cell toxicity” value with SARS-CoV-2 is on record as “for none of them could we distinguish anti-viral activity from cell toxicity”.
On to `Cn1c(=O)[nH]c2ncc(-c3cccc(C(=O)Nc4cccc(C#N)c4)c3)cc21` [‘9213, N-(3-Cyanophenyl)-3-(1-methyl-2-oxo-2,3-dihydro-1H-imidazo-[4,5-b]pyridin-6-yl)benzamide], for which, on SARS-CoV-2 Nsp14 [3] (tested at 30 and 50 μM), the “enzyme inhibition at 30 and 50 μM” value was “more than 50%”. In addition, in [1], the “colloid-like particle formation by DLS” value is listed as “did form colloid-like particles by DLS”.
As to `CN(C)c1cncc(NC(=O)c2ccc(C=O)cc2O)c1` [‘1889, N-(5-(Dimethylamino)pyridin-3-yl)-4-formyl-2-hydroxybenza-mide], the “CAC relative to Nsp14 IC50” value in [1] is reported as “CAC five-fold higher than its Nsp14 IC50”. Moreover, in data set [2], the “inhibition of MDH” value is given as “did not inhibit either counter-screening enzyme under any measured condition”. Moreover, the “inhibition of AmpC” value at AmpC β-lactamase (AmpC) is “did not inhibit either counter-screening enzyme under any measured condition”.
With `N#Cc1c(C(=O)NCc2ccc(O)c([N+](=O)[O-])c2)[nH]c2ccccc12` [‘6943, 3-Cyano-N-(4-hydroxy-3-nitrobenzyl)-1H-indole-2-carboxamide], the “colloid-like particle formation by DLS” value in data set [1] is recorded as “did form colloid-like particles by DLS”. Moreover, in the data set on MDH or AmpC, the “inhibition of MDH or AmpC” value is on record as “inhibited MDH or AmpC at relevant concentrations” and the “inhibition of MDH or AmpC with detergent” value is on record as “inhibition was largely eliminated”.
`O=C(NC1CSC1)c1ncnn2cccc12` [‘5763, N-(Thietan-3-yl)pyrrolo[2,1-f][1,2,4]triazine-4-carboxamide]: in data set [1], the “colloid-like particle formation by DLS” value was “CACs at relevant concentrations”.
Same read-out and setting: the entry for `Cn1ncc(N)c1-c1cc2ccccc2[nH]1` [‘6066, 5-(1H-Indol-2-yl)-1-methyl-1H-pyrazol-4-amine] is “CACs at relevant concentrations”.
Consider `C=CC(=O)N(C)c1ccc(C(=O)Nc2ccc(-c3cn4ccsc4n3)cc2)cc1` [acryl41], for which the “covalent adduct formation with Nsp14 by mass spectrometry” value at Nsp14 is reported as “did not form a measurable adduct by mass spectrometry”.
At SARS-CoV-2 Nsp14 [3], `O=C(COC(=O)c1cc(-c2ccoc2)n[nH]1)Nc1ccc(Br)cc1` [‘1988, 2-((4-Bromophenyl)amino)-2-oxoethyl 3-(Furan-3-yl)-1H-pyra-zole-5-carboxylate] yielded an IC50 of 6 µM. Also, the “reversibility of Nsp14 inhibition by jump/rapid dilution” value at SARS-CoV-2 Nsp14 [5] is listed as “noncovalent inhibitor”. In addition, at SARS-CoV-2 Nsp14 [4], the “pattern of inhibition versus SAM and RNA” value was “SAM- and RNA-competitive pattern of inhibition”. In data set [1], the “colloid-like particle formation by DLS” value is reported as “formed colloid-like particles by DLS” and the “CAC relative to Nsp14 IC50” value is listed as 10 fold. For the same compound, in [2], the “inhibition of MDH” value is on record as “inhibition of MDH was in a relevant range” and the “inhibition of MDH with detergent” value is “inhibition of both enzymes disappeared”. At AmpC β-lactamase (AmpC), the “inhibition of AmpC with detergent” value is “inhibition of both enzymes disappeared”. Moreover, in data set [6], the “inhibition of panel enzymes (>50% criterion)” value (“inhibition … (>50% criterion)” for short) is listed as “inhibiting nine enzymes more than 50%”. In the data set with SARS-CoV-2, the “antiviral activity versus cell toxicity” value is reported as “for none of them could we distinguish anti-viral activity from cell toxicity”.
Regarding `Cc1c(C(=O)/C=C/c2cc(Br)c(O)cc2F)c(C#N)c2n1CCC2` [‘6953, (E)-6-(3-(5-Bromo-2-fluoro-4-hydroxyphenyl)acryloyl)-5-methyl-2,3-dihydro-1H-pyrrolizine-7-carbonitrile], the “colloid-like particle formation by DLS” value in [1] was “did form colloid-like particles by DLS”. Moreover, in the data set on MDH or AmpC, the “inhibition of MDH or AmpC” value is listed as “inhibited MDH or AmpC at relevant concentrations” and the “inhibition of MDH or AmpC with detergent” value is given as “inhibition was largely eliminated”.
In the case of `N#Cc1ccc(NC(=O)c2cc(C=O)n3c2CCCC3)c2cc(O)ccc12` [‘1911, N-(4-Cyano-7-hydroxynaphthalen-1-yl)-3-formyl-5,6,7,8-tetra-hydroindolizine-1-carboxamide], the “reversibility of Nsp14 inhibition by jump/rapid dilution” value on SARS-CoV-2 Nsp14 [5] is on record as “little residual inhibition when diluted below its IC50”. Besides, the “covalent adduct formation with Nsp14 by mass spectrometry” value on Nsp14 is “did not increase the molecular mass of Nsp14”. The “colloid-like particle formation by DLS” value in data set [1] was “did form colloid-like particles by DLS at a relevant concentration”. In addition, in [2], the “inhibition of MDH” value is “did inhibit AmpC and MDH in the absence of Triton”; the “inhibition of MDH with detergent” value is on record as “this inhibition disappeared”. Moreover, at AmpC β-lactamase (AmpC), the “inhibition of AmpC” value was “did inhibit AmpC and MDH in the absence of Triton”; the “inhibition of AmpC with detergent” value was “this inhibition disappeared”. For the same compound, the “inhibition … (>50% criterion)” value in data set [6] is “inhibiting only two histone MTases; also recorded: only hit two very closely related MTases”. In addition, the “antiviral activity versus cell toxicity” value in the data set on SARS-CoV-2 is “for none of them could we distinguish anti-viral activity from cell toxicity”.
Turning to `C=C(Cl)COC(=O)c1cnc2[nH]ccc2c1` [‘0741, 2-Chloroallyl 1H-pyrrolo[2,3-b]pyridine-5-carboxylate], in [2], the “inhibition of MDH” value was “inhibited MDH” and the “inhibition of MDH with detergent” value is on record as “this effect was smaller”.
As for `Cc1c(C(=O)/C=C/c2ccc(O)c([N+](=O)[O-])c2)c(C#N)c2n1CCC2` [‘4824, (E)-6-(3-(4-Hydroxy-3-nitrophenyl)acryloyl)-5-methyl-2,3-dihydro-1H-pyrrolizine-7-carbonitrile], the “reversibility of Nsp14 inhibition by jump/rapid dilution” value at SARS-CoV-2 Nsp14 [5] was “inhibition by ‘4824 is not due to the nitrile electrophile”. Moreover, on SARS-CoV-2 Nsp14 [4], the “pattern of inhibition versus SAM and RNA” value was “SAM- and RNA-competitive pattern of inhibition”. The “colloid-like particle formation by DLS” value in [1] is “did not form detectable particles by DLS”. In data set [2], the “inhibition of MDH” value was “did inhibit the counter-screening enzymes MDH and AmpC at relevant concentrations”; the “inhibition of MDH with detergent” value is “inhibition was largely or entirely eliminated”. In addition, at AmpC β-lactamase (AmpC), the “inhibition of AmpC” value is “did inhibit the counter-screening enzymes MDH and AmpC at relevant concentrations”; the “inhibition of AmpC with detergent” value is “inhibition was largely or entirely eliminated”. In addition, in [6], the “inhibition … (>50% criterion)” value is listed as “no inhibition greater than 50% for any enzyme in the panel; also recorded: Nsp14-selective”.
`Cn1c(C(=O)NCc2ccc(O)c([N+](=O)[O-])c2)c(Br)c2ccccc21` [‘6947, 3-Bromo-N-(4-hydroxy-3-nitrobenzyl)-1-methyl-1H-indole-2-carboxamide]: the “colloid-like particle formation by DLS” value in data set [1] is reported as “did form colloid-like particles by DLS”. Further, in the data set with MDH or AmpC, the “inhibition of MDH or AmpC” value is “inhibited MDH or AmpC at relevant concentrations” and the “inhibition of MDH or AmpC with detergent” value is “inhibition was largely eliminated”.
